Activity calls are given as the source filed them. No cut-off for these calls is given here.
Assays:
SW1573 [1] = assay: Induction of apoptosis in human SW1573 cells assessed as membrane blebbing at 20 uM measured upto 15 hrs by microscopy based analysis; type: functional, cell-based
How it was run: (§1)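 HeLa and SW1573 seeded at 100,000 cells/dish. After 24 h, medium switched to phenol-red-free RPMI 1640 and 20 μM added. Label-free holotomographic 3D live imaging of a 236 × 236 μm field, 10–20 cells initially, every 3 min for 15 h. Average dry mass density measured per cell at each cycle; morphology scored against untreated cells.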

T47D = assay: Growth inhibition of human T47D cells measured after 48 hrs by SRB colorimetric assay; type: functional
How it was run: (§2)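 NCI-based protocol with sulforhodamine B read-out. Seeded 2500 (A549, HBL-100, HeLa, SW1573), 5000 (T-47D, WiDr, SW1573/P-gp) or 7000 (BJ-hTERT) cells/well. Exposed 48 h to serial decimal dilutions, 0.001–100 μM, from 40 mM DMSO stock. GI50 by NCI formulas; mean of three or more experiments ± SD.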

SW1573 [2] = assay: Inhibition of colony formation in human SW1573 cells assessed as reduction in colony size at one third of GI50 concentration measured after 7 days by crystal violet staining based analysis; type: functional, cell-based; details: time 7.0 day
How it was run: (§3)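 HeLa and SW1573 seeded at 400 cells/well, dosed next day at GI50/3 and GI50 for the given line. Exposed seven days, fixed in methanol, stained with 0.5% w/v crystal violet. Colonies counted by automatic image segmentation.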

[3] = target: Mitogen-activated protein kinase 14 (Mus musculus) (UniProt P47811); assay: Inhibition of LPS-stimulated p38 alpha phosphorylation in mouse BV-2 cells at 10 uM measured after 30 mins by Western blot analysis; type: cell-based
How it was run: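 Bv.2 cells exposed with or without LPS for 15–90 min. Protein extracts run on SDS-PAGE, blotted to PVDF, probed with anti-phospho-p38α MAPK and anti-total p38α MAPK (1:1000), ECL detection. Quantified by densitometry, mean ± SEM, n = 3.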

BV-2 [4] = assay: Protection against LPS induced inflammation in mouse BV-2 cells assessed as decrease in IL1-beta mRNA expression at 10 uM incubated for 24 hrs with LPS stimulation by qRT-PCR analysis
SW1573 [5] = assay: Induction of morphological changes in human SW1573 cells assessed as increase in average dry mass density at 20 uM measured after 15 hrs by imaging based analysis; type: functional, cell-based; how it was run: as §1
hTERT-BJ = assay: Growth inhibition of human hTERT-BJ cells measured after 48 hrs by SRB colorimetric assay; type: functional
How it was run: as §2, with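 “read-out. Cells grown in RPMI 1640 with 5% FBS and 1 mM glutamine at 37 °C, 5% CO₂.” for “read-out.”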

SW1573 [6] = assay: Growth inhibition of human SW1573 cells measured after 48 hrs in presence of verapamil by SRB colorimetric assay; type: functional
How it was run: as §2, with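 “read-out. Cells grown in RPMI 1640 with 5% FBS and 1 mM glutamine at 37 °C, 5% CO₂.” for “read-out.”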

SW1573 [7] = assay: Inhibition of colony formation in human SW1573 cells assessed as reduction in colony size at GI50 concentration measured after 7 days by crystal violet staining based analysis; type: functional, cell-based; details: time 7.0 day; how it was run: as §3
[8] = Resistance factor, ratio of GI50 for growth inhibition of human SW1573 cells overexpressing P-glycoprotein measured after 48 hrs in absence of verapamil to GI50 for growth inhibition of human SW1573 cells measured after 48 hrs in absence of verapamil; type: functional
How it was run: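 Resistance factor: GI50 in P-gp-overexpressing SW1573 divided by GI50 in parental SW1573, each from 48 h SRB growth-inhibition assay without verapamil. Values are means of three or more independent experiments.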

HeLa [9] = assay: Induction of morphological changes in human HeLa cells assessed as cell shrinkage at 20 uM measured after 5 hrs by microscopy based analysis; type: functional; how it was run: as §1
BV-2 [10] = assay: Antiinflammatory activity in mouse BV-2 cells assessed as reduction of LPS induced nitrites at 10 uM preincubated for 3 hrs followed by LPS stimulation and measured after 24 hrs by Griess method; type: functional, cell-based; details: time 27.0 hrs
How it was run: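 Bv.2 microglia at 70% confluence, pre-treated 3 h at 10 μM in serum-free medium, then LPS 200 ng/mL for 24 h. Nitrite in the medium measured by Griess (1% sulphanilamide, 0.1% NEDA in acid), absorbance 548 nm, expressed as fold change over basal. n ≥ 4 independent experiments in triplicate, mean ± SEM.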

HeLa [11] = assay: Induction of morphological changes in human HeLa cells assessed as production of filmy bubbles at 20 uM measured after 12 hrs by imaging based analysis; type: functional, cell-based; how it was run: as §1
HeLa [12] = assay: Induction of morphological changes in human HeLa cells assessed as increase in cell shrinkage at 20 uM measured after 12 hrs by imaging based analysis
A549 = assay: Growth inhibition of human A549 cells measured after 48 hrs by SRB colorimetric assay; type: functional; how it was run: as §2
HeLa [13] = assay: Induction of morphological changes in human HeLa cells assessed as membrane rupture at 20 uM measured after 12 hrs by imaging based analysis; type: functional, cell-based; how it was run: as §1
SW1573 [14] = assay: Growth inhibition of human SW1573 cells measured after 48 hrs in absence of verapamil by SRB colorimetric assay; type: functional
How it was run: as §2, with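 “read-out. Cells grown in RPMI 1640 with 5% FBS and 1 mM glutamine at 37 °C, 5% CO₂.” for “read-out.”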

Chain of Mitogen-activated protein kinase 14 (Mus musculus) (P47811 whole entry): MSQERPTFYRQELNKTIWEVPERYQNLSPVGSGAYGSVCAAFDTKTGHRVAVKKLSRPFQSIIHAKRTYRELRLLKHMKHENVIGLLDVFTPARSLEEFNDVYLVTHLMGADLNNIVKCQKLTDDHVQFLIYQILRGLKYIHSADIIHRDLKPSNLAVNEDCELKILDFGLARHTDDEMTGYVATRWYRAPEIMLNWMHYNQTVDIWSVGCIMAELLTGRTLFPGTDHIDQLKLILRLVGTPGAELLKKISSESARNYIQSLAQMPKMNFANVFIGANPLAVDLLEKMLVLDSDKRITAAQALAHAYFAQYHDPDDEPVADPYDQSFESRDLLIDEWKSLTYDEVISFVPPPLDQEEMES

GI50 (T47D): 18 µM | inhibition [3]: inactive | GI50 (SW1573 [6]): 15 µM | GI50 (A549): 4.6 µM | GI50 (SW1573 [14]): 3.3 µM
SMILES: CCCCCCCCCCCCS(=O)(=O)[C@@H]1[C@H](F)[C@@H](O)[C@H](O)[C@H]2COC(=O)N21
Activity (SW1573 [1]): inactive | inhibition (SW1573 [2]): Active | Activity (BV-2 [4]): Active | Activity (SW1573 [5]): Active | GI50 (hTERT-BJ): 32 µM | inhibition (SW1573 [7]): Active | RatioGI50 [8]: 1.6 | Activity (HeLa [9]): Active | Activity (BV-2 [10]): Active | Activity (HeLa [11]): Active | Activity (HeLa [12]): Active | Activity (HeLa [13]): Active
